Here are results for one compound from ChEMBL document CHEMBL5661979, “Pharmacological inhibition of BMK1 suppresses tumor growth through promyelocytic leukemia protein” (Cancer Cell, 2010).

The structures appear in SMILES notation.

For assay [1], the target named is Serine/threonine-protein kinase DCLK2 (Homo sapiens) (UniProt Q8N568). Put plainly: Inhibition of DCAMKL2 (unknown origin) assessed as remaining activity at 10 uM by ATP-competition binding assay relative to control.
For assay [2], the target named is Serine/threonine-protein kinase SMG1 (Homo sapiens, UniProt Q96Q15). The assay can be described thus: Inhibition of SMG1 in human HeLa cells lysate at 50 uM pre incubated for 15 mins followed by ATP acyl phosphate probe addition and measured after 10 mins by LC-MS/MS analysis relative to control. The assay is classed as subcellular. To be noted: time 25.0 min.
Sequence of Serine/threonine-protein kinase SMG1 (Q96Q15 whole entry, the tested form may be a part): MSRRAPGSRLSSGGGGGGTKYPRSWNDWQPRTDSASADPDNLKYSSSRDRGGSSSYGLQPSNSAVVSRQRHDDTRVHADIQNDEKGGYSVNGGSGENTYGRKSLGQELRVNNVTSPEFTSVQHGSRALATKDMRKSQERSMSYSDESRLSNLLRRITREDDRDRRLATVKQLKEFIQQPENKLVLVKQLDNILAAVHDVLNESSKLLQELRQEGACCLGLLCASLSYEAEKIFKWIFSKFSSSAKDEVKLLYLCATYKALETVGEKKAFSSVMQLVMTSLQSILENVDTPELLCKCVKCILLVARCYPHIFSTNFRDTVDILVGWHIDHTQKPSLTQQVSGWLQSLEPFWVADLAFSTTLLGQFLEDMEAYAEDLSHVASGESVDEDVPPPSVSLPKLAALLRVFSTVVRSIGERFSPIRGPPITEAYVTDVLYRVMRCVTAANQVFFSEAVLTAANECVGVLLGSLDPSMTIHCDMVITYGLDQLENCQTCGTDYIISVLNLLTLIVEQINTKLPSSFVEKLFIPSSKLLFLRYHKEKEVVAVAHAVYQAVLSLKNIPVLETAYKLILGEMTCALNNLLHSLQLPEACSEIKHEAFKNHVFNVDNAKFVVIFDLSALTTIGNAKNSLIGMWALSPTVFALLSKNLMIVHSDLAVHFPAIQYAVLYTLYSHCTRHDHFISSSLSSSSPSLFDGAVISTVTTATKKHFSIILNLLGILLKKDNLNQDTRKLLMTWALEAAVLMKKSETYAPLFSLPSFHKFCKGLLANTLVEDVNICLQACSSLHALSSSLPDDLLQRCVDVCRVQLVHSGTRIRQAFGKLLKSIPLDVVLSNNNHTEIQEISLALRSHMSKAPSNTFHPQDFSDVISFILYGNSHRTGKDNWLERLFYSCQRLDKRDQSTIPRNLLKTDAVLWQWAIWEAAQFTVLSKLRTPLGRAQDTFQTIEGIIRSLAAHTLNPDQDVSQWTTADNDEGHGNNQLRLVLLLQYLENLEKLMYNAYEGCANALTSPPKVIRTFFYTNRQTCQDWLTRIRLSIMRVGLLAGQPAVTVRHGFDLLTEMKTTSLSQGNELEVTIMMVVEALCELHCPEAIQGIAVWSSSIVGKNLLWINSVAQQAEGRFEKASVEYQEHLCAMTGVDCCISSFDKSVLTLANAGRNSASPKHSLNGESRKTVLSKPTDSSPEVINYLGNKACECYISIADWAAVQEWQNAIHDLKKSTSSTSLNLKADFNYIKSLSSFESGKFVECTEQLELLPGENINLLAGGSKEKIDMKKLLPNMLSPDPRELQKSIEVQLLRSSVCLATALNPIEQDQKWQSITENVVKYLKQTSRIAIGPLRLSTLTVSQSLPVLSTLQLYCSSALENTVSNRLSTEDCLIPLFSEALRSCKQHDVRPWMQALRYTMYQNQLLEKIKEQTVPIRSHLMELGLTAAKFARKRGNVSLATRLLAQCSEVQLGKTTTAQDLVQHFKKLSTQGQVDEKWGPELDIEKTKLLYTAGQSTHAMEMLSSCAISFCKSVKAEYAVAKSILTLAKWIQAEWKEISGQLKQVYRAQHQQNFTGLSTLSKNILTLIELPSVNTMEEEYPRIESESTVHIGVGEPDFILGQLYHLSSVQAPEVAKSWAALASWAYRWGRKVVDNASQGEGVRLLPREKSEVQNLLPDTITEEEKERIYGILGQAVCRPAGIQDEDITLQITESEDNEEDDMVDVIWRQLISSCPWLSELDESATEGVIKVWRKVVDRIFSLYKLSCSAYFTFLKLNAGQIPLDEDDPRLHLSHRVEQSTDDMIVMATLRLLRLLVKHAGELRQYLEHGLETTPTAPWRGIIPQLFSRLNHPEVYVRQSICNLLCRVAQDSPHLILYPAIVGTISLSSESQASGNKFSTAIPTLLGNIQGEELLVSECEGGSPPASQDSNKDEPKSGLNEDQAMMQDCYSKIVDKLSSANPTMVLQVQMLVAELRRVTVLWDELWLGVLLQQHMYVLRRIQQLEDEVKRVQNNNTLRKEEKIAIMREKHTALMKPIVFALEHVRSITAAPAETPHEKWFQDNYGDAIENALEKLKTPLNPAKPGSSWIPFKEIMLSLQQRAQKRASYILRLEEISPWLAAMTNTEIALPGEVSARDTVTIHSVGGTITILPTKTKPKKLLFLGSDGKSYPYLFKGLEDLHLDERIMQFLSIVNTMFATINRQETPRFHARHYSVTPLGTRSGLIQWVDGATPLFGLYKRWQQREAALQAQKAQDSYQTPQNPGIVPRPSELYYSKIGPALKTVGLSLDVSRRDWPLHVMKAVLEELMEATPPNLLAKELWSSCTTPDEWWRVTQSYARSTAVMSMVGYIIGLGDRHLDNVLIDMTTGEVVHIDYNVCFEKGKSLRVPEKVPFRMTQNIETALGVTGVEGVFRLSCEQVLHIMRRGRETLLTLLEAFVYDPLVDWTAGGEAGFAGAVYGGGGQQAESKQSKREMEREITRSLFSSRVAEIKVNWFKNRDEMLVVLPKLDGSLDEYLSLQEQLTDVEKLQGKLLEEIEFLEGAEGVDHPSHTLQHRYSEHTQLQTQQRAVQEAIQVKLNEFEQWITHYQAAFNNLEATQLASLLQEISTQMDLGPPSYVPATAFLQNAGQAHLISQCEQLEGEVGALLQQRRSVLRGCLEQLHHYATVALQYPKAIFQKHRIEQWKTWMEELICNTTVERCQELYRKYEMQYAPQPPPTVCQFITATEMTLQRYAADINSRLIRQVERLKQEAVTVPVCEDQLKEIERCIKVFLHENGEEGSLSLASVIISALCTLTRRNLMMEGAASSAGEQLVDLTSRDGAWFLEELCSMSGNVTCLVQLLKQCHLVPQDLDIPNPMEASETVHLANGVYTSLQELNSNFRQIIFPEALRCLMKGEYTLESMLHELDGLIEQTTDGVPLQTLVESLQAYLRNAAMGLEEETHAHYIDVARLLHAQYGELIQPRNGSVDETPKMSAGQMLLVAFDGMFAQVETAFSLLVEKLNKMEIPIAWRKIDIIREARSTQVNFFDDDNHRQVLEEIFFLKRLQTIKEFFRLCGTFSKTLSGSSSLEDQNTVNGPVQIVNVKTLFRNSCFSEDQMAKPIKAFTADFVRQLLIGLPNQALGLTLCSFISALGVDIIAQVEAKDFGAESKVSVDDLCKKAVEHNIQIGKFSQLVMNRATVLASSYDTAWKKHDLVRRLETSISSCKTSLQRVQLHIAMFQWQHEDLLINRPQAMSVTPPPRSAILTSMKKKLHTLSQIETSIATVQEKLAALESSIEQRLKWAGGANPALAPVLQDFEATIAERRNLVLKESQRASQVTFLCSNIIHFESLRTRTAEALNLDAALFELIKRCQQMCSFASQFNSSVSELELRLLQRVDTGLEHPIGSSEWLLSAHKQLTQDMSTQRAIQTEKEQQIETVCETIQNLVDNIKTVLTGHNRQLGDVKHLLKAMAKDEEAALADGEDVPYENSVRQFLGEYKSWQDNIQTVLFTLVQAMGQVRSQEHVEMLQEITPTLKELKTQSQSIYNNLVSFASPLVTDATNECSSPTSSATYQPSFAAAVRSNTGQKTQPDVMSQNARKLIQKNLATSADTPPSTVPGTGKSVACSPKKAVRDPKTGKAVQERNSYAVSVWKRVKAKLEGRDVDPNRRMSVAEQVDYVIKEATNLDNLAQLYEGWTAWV
Assay [3] concerns the target Phosphatidylinositol 4-phosphate 3-kinase C2 domain-containing subunit beta (Homo sapiens, UniProt O00750). The assay can be described thus: Inhibition of PIK3C2B in human HeLa cells lysate at 10 uM pre incubated for 15 mins followed by ATP acyl phosphate probe addition and measured after 10 mins by LC-MS/MS analysis relative to control. The assay is classed as subcellular. The settings on record: time 25.0 min.

Assay [4] addresses Non-receptor tyrosine-protein kinase TNK1 (Homo sapiens, UniProt Q13470). Put plainly: Inhibition of TNK1 in human HeLa cells lysate pre incubated for 15 mins followed by ADP acyl phosphate probe addition and measured after 10 mins by LC-MS/MS analysis. In kind it is subcellular.
Another assay has as its target AMPK alpha1/alpha2 (Homo sapiens, UniProt P54646+Q13131). The assay can be described thus: Inhibition of AMPKalpha1/2 in human HeLa cells lysate at 50 uM pre incubated for 15 mins followed by ATP acyl phosphate probe addition and measured after 10 mins by LC-MS/MS analysis relative to control. In kind it is subcellular. The settings on record: time 25.0 min. The method in brief: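 HeLa cell lysates (5 mg/mL total protein) were preincubated with inhibitor at 0, 0.8, 2, 10 or 50 μM for 15 min. ATP or ADP acylphosphate probe was then added (5 μM final) for 10 min, and reactions were stopped with urea. Up to four fragment ions per kinase probe-peptide were quantified by targeted MS. % inhibition was taken relative to untreated lysate. Run in duplicate.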

Assay [5] is described as follows: Inhibition of PRKX/PRKY in human HeLa cells lysate at 10 uM pre incubated for 15 mins followed by ADP acyl phosphate probe addition and measured after 10 mins by LC-MS/MS analysis relative to control. The settings on record: 25 min, condition cancer.
Assay [6] is described as follows: Inhibition of HGK/MINK/TNIK in human HeLa cells lysate at 2 uM pre incubated for 15 mins followed by ADP acyl phosphate probe addition and measured after 10 mins by LC-MS/MS analysis relative to control. To be noted: 25 min, condition cancer.
In assay [7] the target is T1, Serine/threonine-protein kinase 3 (Homo sapiens) (UniProt Q13188).
T1 sequence (whole entry): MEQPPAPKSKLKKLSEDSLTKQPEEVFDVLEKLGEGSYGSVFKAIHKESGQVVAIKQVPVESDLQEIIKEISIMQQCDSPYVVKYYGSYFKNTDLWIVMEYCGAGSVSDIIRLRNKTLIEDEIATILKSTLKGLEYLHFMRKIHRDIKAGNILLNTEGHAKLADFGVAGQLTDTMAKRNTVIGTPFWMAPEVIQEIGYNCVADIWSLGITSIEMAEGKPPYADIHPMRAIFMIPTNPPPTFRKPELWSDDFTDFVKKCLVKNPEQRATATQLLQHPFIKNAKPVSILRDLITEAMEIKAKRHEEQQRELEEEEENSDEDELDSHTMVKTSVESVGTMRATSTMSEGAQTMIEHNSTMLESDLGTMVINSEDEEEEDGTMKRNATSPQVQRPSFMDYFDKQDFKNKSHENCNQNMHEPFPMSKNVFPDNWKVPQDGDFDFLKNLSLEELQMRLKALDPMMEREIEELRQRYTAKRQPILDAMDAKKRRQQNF
Put plainly: Inhibition of MST2 in human HeLa cells lysate at 2 uM pre incubated for 15 mins followed by ADP acyl phosphate probe addition and measured after 10 mins by LC-MS/MS analysis relative to control. In kind it is subcellular. To be noted: time 25.0 min.

Assay [8] addresses Serine/threonine-protein kinase Chk2 (Homo sapiens, UniProt O96017). The assay can be described thus: Inhibition of CHK2 in human HeLa cells lysate at 10 uM pre incubated for 15 mins followed by ADP acyl phosphate probe addition and measured after 10 mins by LC-MS/MS analysis relative to control. In kind it is subcellular. The settings on record: time 25.0 min.
Assay [9] deals with T2, Serine/threonine-protein kinase Nek9 (Homo sapiens) (UniProt Q8TD19).
T2 sequence (whole entry): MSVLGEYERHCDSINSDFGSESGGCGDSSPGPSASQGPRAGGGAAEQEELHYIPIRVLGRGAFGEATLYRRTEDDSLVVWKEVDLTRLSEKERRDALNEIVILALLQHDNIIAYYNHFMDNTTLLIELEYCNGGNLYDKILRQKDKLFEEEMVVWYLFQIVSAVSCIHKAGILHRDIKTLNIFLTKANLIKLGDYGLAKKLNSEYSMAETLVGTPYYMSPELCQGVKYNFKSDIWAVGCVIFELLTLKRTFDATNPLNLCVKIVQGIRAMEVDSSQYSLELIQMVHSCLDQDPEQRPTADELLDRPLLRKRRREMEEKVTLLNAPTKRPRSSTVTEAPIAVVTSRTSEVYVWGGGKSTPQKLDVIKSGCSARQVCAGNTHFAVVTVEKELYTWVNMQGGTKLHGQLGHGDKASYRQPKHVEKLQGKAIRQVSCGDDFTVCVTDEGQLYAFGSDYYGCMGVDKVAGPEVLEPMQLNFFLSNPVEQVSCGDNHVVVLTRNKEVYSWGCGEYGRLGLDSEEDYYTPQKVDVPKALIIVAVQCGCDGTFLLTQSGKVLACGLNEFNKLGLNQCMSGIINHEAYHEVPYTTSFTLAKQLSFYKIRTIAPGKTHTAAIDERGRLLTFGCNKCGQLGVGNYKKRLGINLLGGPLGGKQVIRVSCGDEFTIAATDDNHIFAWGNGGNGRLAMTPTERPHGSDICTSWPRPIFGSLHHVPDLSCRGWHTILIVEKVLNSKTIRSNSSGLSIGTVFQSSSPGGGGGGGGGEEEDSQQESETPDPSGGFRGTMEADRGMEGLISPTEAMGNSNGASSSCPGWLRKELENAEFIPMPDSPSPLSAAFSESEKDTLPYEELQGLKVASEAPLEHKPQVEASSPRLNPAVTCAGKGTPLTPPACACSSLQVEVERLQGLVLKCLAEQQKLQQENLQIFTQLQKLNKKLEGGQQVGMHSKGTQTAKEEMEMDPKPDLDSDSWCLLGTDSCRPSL
The assay can be described thus: Inhibition of NEK9 in human HeLa cells lysate at 2 uM pre incubated for 15 mins followed by ATP acyl phosphate probe addition and measured after 10 mins by LC-MS/MS analysis relative to control. The assay is classed as subcellular. To be noted: time 25.0 min.

The target in assay [10] is Ribosomal protein S6 kinase alpha-1 (Homo sapiens, UniProt Q15418). The assay can be described thus: Inhibition of RSK1 domain 2 in human HeLa cells lysate at 10 uM pre incubated for 15 mins followed by ATP acyl phosphate probe addition and measured after 10 mins by LC-MS/MS analysis relative to control. In kind it is subcellular. To be noted: time 25.0 min.
The target in the next assay is eIF-2-alpha kinase GCN2 (Homo sapiens, UniProt Q9P2K8). Put plainly: Inhibition of GCN2 in human HeLa cells lysate pre incubated for 15 mins followed by ATP acyl phosphate probe addition and measured after 10 mins by LC-MS/MS analysis. In kind it is subcellular.

Sequence of Serine/threonine-protein kinase DCLK2 (Homo sapiens) (Q8N568 whole entry): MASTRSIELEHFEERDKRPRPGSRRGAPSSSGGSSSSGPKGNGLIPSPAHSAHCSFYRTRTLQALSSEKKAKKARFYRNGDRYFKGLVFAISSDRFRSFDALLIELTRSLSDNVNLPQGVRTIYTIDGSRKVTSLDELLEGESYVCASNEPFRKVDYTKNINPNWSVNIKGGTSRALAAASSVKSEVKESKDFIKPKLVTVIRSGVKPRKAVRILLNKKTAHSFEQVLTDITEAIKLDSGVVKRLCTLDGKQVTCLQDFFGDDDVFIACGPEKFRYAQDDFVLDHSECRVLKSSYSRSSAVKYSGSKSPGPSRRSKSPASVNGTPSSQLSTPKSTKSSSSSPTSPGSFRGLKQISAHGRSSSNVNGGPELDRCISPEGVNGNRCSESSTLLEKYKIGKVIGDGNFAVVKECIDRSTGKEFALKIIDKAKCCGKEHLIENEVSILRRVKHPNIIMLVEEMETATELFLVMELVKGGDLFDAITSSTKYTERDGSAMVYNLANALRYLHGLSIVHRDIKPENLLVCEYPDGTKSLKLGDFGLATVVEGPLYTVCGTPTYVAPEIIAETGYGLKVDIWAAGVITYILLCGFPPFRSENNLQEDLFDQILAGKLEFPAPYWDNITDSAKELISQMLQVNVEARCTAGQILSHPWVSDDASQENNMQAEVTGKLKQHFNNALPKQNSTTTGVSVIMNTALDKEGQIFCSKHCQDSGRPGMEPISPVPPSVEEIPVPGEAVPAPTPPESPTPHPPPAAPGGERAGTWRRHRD
Sequence of Non-receptor tyrosine-protein kinase TNK1 (Q13470 whole entry): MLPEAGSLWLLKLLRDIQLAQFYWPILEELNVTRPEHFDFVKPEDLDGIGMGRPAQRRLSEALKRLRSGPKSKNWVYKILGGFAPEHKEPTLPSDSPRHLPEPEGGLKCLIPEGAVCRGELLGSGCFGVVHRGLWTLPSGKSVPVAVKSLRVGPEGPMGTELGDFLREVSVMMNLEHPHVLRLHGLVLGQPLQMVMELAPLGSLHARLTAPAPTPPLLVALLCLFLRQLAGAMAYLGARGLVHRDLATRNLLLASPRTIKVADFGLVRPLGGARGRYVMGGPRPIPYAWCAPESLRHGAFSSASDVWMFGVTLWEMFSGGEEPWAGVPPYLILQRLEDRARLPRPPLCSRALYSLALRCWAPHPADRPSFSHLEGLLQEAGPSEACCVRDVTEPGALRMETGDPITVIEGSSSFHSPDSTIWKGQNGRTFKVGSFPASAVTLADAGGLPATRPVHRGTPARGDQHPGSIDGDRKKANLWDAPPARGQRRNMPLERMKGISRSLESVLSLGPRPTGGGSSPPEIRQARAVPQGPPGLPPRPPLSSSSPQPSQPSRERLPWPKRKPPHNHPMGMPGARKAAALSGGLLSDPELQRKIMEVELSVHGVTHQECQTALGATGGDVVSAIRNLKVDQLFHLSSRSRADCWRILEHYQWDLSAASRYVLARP

The term inhibition denotes the drop in the measured response relative to a control, in per cent. By IC50 is commonly meant the midpoint of a concentration-inhibition curve. Read a low IC50 as inhibition by little substance. With `CCOc1cc(N2CCC(O)CC2)ccc1Nc1ncc2c(n1)N(C)c1ccccc1C(=O)N2C`, in assay [1], the Activity turned out to be 0.65%. Further, the inhibition is -1.9% in assay [2]; 6.5% in [3]; 32% on AMPK alpha1/alpha2; 26.2% in assay [7]; 1.1% in assay [8]; 3% in assay [9]. Moreover, the inhibition in assay [10] is 20.9%. Moreover, the values for the IC50 (in assay [4]; at eIF-2-alpha kinase GCN2) were 10 µM and > 50 µM, respectively. The inhibition at 10 µM in [5] is -14.3%. The inhibition at 2 µM in assay [6] worked out at 8.7%.
